Assay results from ChEMBL document CHEMBL4014342, “Subtly Modulating Glycogen Synthase Kinase 3 β: Allosteric Inhibitor Development and Their Potential for the Treatment of Chronic Diseases” (J Med Chem, 2017).
Active and inactive are the calls of the source. The calls are words filed in the database; no cut-off is given here.

Legend:
[1] = biological target: T1, Glycogen synthase kinase-3 beta (Homo sapiens, UniProt P49841); assay: Allosteric inhibition of human recombinant full length N-terminal GST-tagged GSK3beta expressed in fall armyworm Sf9 cells after 30 min in presence of ATP by kinase glo luminescent assay
Method in brief: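 Human recombinant GSK-3β (20 ng) with prephosphorylated peptide substrate, 50 μM in the 20 μL substrate mix, and ATP, 2 μM in that mix. Buffer: 50 mM HEPES pH 7.5, 1 mM EDTA, 1 mM EGTA, 15 mM Mg acetate; DMSO ≤1%. Incubated 30 min at 30 °C, then Kinase-Glo added and luminescence read after 10 min.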
Target sequence in this assay (P49841 whole entry): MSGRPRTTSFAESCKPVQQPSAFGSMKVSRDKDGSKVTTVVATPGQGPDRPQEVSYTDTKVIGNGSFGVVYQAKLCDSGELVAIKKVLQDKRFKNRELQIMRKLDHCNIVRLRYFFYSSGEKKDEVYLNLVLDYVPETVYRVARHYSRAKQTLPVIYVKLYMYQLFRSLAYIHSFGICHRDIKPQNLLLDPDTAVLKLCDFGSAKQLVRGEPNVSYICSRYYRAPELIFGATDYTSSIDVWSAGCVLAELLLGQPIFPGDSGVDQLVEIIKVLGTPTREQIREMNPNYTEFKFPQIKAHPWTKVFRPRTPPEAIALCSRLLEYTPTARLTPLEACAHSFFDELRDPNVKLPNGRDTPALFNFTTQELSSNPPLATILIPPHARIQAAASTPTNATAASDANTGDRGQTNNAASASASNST

[2] = biological target: T1, Glycogen synthase kinase-3 beta; assay: Non-competitive allosteric inhibition of human recombinant full length N-terminal GST-tagged GSK3beta expressed in fall armyworm Sf9 cells at 2.5 to 5 uM using GS2 as substrate measured at constant substrate levels and varying ATP levels after 30 mins by ADP-Glo kinase Assay
Method in brief: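 Human recombinant GSK-3β kinetics with ATP varied from 1 to 50 μM, inhibitor at 2.5 or 5 μM, and GS-2 held constant, stated as 25 μM in the methods and 12.5 μM in the legend. Read by ADP-Glo and analyzed by double-reciprocal plots. Each point is the mean of two experiments, each run in duplicate.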
Target sequence in this assay (P49841 whole entry, looked up): as the sequence (P49841 whole entry) above

[3] = biological target: T1, Glycogen synthase kinase-3 beta; assay: Non-competitive allosteric inhibition of human recombinant full length N-terminal GST-tagged GSK3beta expressed in fall armyworm Sf9 cells at 2 to 5 uM using GS2 as substrate measured at varying substrate levels and constant ATP levels after 30 mins by Double-reciprocal plot analysis
Method in brief: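 Human recombinant GSK-3β kinetics with GS-2 substrate varied from 12.5 to 100 μM, ATP held at 1 μM, and inhibitor at 2 or 5 μM. Analyzed by Lineweaver–Burk double-reciprocal plots. Each point is the mean of two experiments, each run in duplicate.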
Target sequence in this assay (P49841 whole entry, looked up): as the sequence (P49841 whole entry) above

[4] = biological target: T1, Glycogen synthase kinase-3 beta; assay: Allosteric inhibition of GSK3beta in human […] cells assessed as decrease in beta-catenin translocation from cytoplasm to nucleus at 10 uM after 72 hrs by DAPI-satining based confocal microscopic analysis; type: cell-based
Method in brief: (§1)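 LN18 glioblastoma cells (DMEM, 10% FBS, 2 mM glutamine) and SH-SY5Y neuroblastoma cells (DMEM, 10% FBS, 10 mM glutamine; 37 °C, 5% CO2) were grown on glass coverslips and exposed to compound at 10 μM for 72 h, with vehicle controls. Cells were fixed in 4% paraformaldehyde and permeabilized with Triton X-100. β-Catenin was stained with mouse anti-β-catenin and an Alexa-488 secondary, nuclei with DAPI, and localization imaged by confocal microscopy.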
Target sequence in this assay (P49841 whole entry, looked up): as the sequence (P49841 whole entry) above

[5] = biological target: T1, Glycogen synthase kinase-3 beta; assay: Allosteric inhibition of GSK3beta in human LN18 cells assessed as decrease in beta-catenin translocation from cytoplasm to nucleus at 10 uM after 72 hrs by DAPI-satining based confocal microscopic analysis; type: cell-based; method in brief: as §1
Target sequence in this assay (P49841 whole entry, looked up): as the sequence (P49841 whole entry) above

[6] = Cytotoxicity against motor neurons obtained from SMA patient derived iPSC assessed as cell death at >1.25 uM after 7 days; type: cell-based; conditions: human, motor neuron, 168 h
Method in brief: (§2)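 SMA type I/II patient iPSCs were differentiated into motor neurons over 15 days: LDN/SB431542, retinoic acid, BDNF, smoothened agonist, then DAPT/Ara-C. Cells were dissociated onto astrocyte-coated wells in Neurobasal with B27/N2 and BDNF, GDNF and CNTF, and treated 7 days with DMSO or increasing compound concentrations. After fixation, cells were immunostained for Islet1/MAP2 with Hoechst nuclear stain and imaged automatically. Survival is expressed as Islet1+ MN counts relative to DMSO wells, for each line.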

Motor neuron = assay: Increase in survival of motor neurons obtained from SMA patient derived iPSC after 7 days by Hoechst 33342-staining based fluorescence assay; type: functional, cell-based; conditions: Homo sapiens; method in brief: as §2
Myoblast [7] = assay: Induction of myoblast differentiation in CDM1 patient-derived human primary myoblasts assessed as increase in desmin expression after 4 days by Western blot analysis; type: functional, cell-based
Method in brief: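 CDM1 patient primary myoblasts, about 1,000 repeats and fewer than 15–20 passages, with control myoblasts. Grown in F10-based medium, then switched to fusion medium (DMEM, horse serum, insulin) changed daily. Compound in DMSO was added at different doses with fresh fusion medium each day. After 4 days, myotube RIPA extracts were probed by Western blot for desmin, with actin as control.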

Myoblast [8] = assay: Induction of myoblast differentiation in CDM1 patient-derived human primary myoblasts after 4 days by bright field microscopic method; type: functional, cell-based

Cn1c(=O)c(C(=O)NNC(=O)CCc2c[nH]c3ccccc23)c(O)c2ccccc21
IC50 [1]: > 20 µM

CCCCCCCCCCCC(=O)NNC(=O)c1c(O)c2ccccc2n(CC=C(C)C)c1=O
IC50 [1]: 7.78 µM

CCCCCCCCCCCC(=O)NNC(=O)c1c(O)c2ccc(Cl)cc2n(CC)c1=O
inhibition [2]: Active
inhibition [3]: Active

Cn1cc(C2=C(c3ccc(Cl)cc3Cl)C(=O)NC2=O)c2ccccc21
inhibition [4]: inactive
inhibition [5]: inactive

O=C1Cc2c([nH]c3ccc([N+](=O)[O-])cc23)-c2ccccc2N1 [ALSTERPAULLONE]
Activity [6]: Toxic
inhibition [4]: inactive
inhibition [5]: inactive

CCCCCCCCCCCC(=O)NNC(=O)c1c(O)c2ccccc2n(CC(C)C)c1=O
IC50 [1]: > 20 µM

CCCCCCCCCCCC(=O)NNC(=O)c1c(O)c2ccccc2n(CC)c1=O
Activity (Motor neuron): Dose-dependent effect
Activity [6]: Non-Toxic
inhibition [4]: Active
inhibition [5]: Active

Cn1c(=O)c(C(=O)NNCCC#N)c(O)c2ccccc21
IC50 [1]: > 20 µM

CCCCCCCC(=O)NNC(=O)c1c(O)c2ccccc2n(CC=C(C)C)c1=O
IC50 [1]: 7.11 µM

CCCCCCCCCCCC(=O)NNC(=O)c1c(O)c2cc(Br)ccc2n(CC)c1=O
Activity (Motor neuron): Dose-dependent effect
Activity [6]: Non-Toxic
inhibition [4]: Active
Activity (Myoblast [7]): Active
inhibition [5]: Active
inhibition [2]: Active
Activity (Myoblast [8]): Dose-dependent effect
inhibition [3]: Active

CCn1c(=O)c(C(=O)NNC(=O)CCc2c[nH]c3ccccc23)c(O)c2ccccc21
IC50 [1]: > 20 µM

Cn1c(=O)c(C(=O)NNC(=O)c2ccccc2)c(O)c2ccccc21
IC50 [1]: > 20 µM

CC(=O)NNC(=O)c1c(O)c2ccccc2n(C)c1=O
IC50 [1]: > 20 µM

Cn1c(=O)c(C(=O)NCC(=O)NCC(=O)OCc2ccccc2)c(O)c2ccccc21
IC50 [1]: > 20 µM

CCCCCCCC(=O)NNC(=O)c1c(O)c2cc(F)ccc2[nH]c1=O
IC50 [1]: > 20 µM

CCCCCCCC(=O)NNC(=O)c1c(O)nc2ccccc2c1O
IC50 [1]: > 20 µM

Cn1c(=O)c(C(=O)NNC(=O)Cc2ccccc2)c(O)c2ccccc21
IC50 [1]: > 20 µM

CCCCCCNC(=O)c1c(O)c2ccccc2n(C)c1=O
IC50 [1]: > 20 µM

CCCCCCCC(=O)NNC(=O)c1c(O)c2ccccc2n(CC)c1=O
IC50 [1]: > 20 µM

CCn1c(=O)c(C(=O)NNC(=O)CCc2ccc(O)cc2)c(O)c2ccccc21
IC50 [1]: > 20 µM
